# From PubChem BioAssay
# Bfl-1 A1 inh = inhibitors of the anti-apoptotic protein A1, read as caspase activation. MEF A1-2A-BIM cells, Caspase-Glo 3/7 luminescence, 3 h; percent of clofoctol response, vehicle zero. caspase activation, % (test concentration not listed). hit rate 0.066% among 330,000. AID 2462;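 active = over half of replicate activation scores above 10%, or exactly half above 10 with the replicate mean above 10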
# T cruzi repl = T. cruzi replication inhibition | inhibition, % (no concentration beside the values) | T. cruzi beta-gal in NIH3T3, luminescence, 90 h | hit rate 1.4% among 300,000 | AID 1885;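 active = mean inhibition across valid replicates above about 55%, limit read from the data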;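 note: signal also drops with host cell toxicity which is not excluded here; 0% = plate median of DMSO wells and 100% = zero luminescence signal; higher percent means less beta-gal luminescence so fewer parasites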
#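 Incubation – ≥90 h infection period, 3 h prior cell attachment · System – NIH/3T3 fibroblasts plus reporter T. cruzi · Doses – compound pinned at 50 nL/well, DMSO · Read-out basis – percent inhibition of parasite-derived β-gal signal · Signal – luminescent β-galactosidase signal after 60 min lysis · Also added – 5000 T. cruzi trypomastigotes/well · Medium – Low-serum DMEM with 2% FBS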
# KLF5 inhibitor = suppresses KLF5 promoter-driven expression; DLD-1 KLF5 promoter-luciferase reporter, luminescence; inhibition, % at 5 µM; hit rate 0.23% among 290,000; AID 1700;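 active = inhibition above a per-plate limit of that plate's mean compound inhibition plus 3 SD, cut at about 60% in these data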;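 note: 0% = DMSO wells and 100% = LY294002 at 200 µM; higher means less KLF5 promoter-driven luciferase light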
# HIF activator = HIF pathway transcriptional activation. U2OS HRE-luciferase reporter, luminescence; normalized: DMSO 0%, desferrioxamine 100%. activation, % at 7.5 µM (by protocol). hit rate 0.32% among 300,000. AID 1910;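 active = mean activation of at least 10% of the iron chelator positive control signal, with at least half of replicates also reaching 10%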
# Beta apoptosis = beta cell apoptosis inhibition; hit rate 0.8% among 300,000; INS-1E cytokine-induced death, ATP luminescence, 48 h; percent of positive-control rescue, neutral wells zero; AID 435005; protection from apoptosis, % (concentration not given with the values);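 active = Every replicate reaches about 75%, or at least half do and their mean reaches it too, limit read from the data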;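 note: 0% = cytokine-treated negative control wells and 100% = positive control rescue; higher means more ATP so stronger rescue from cytokine killing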
# * hit, by the source's call; x = no result shown. Sampled rows, rich in hits. Any-hit rate of the full collection: about 2.3%.
SMILES,Bfl-1 A1 inh,T cruzi repl,KLF5 inhibitor,HIF activator,Beta apoptosis
COc1cc(C(=O)Nc2sc(C)c(C)c2C(=O)O)cc(OC)c1OC,0,-10,-16,165*,5
Cc1nc2c(c(C)nn2-c2ccccc2)c(C)c1CCC(=O)NCCCOC(C)C,-2,10,-2,1,8
O=C(N/N=C/c1cc(Br)c(O)c(Br)c1O)c1ccc2c(c1)OCCO2,0,0,-20,2,91*
COCCCNC(=O)C1CCN(C(=O)c2cc3sccc3n2Cc2ccc(F)cc2)CC1,1,0,-37,x,-2
CCOc1ccc(/C=N/NC(=O)c2[nH]ncc2Br)c(O)c1,-9,55*,-16,23*,77*
O=C(CCNc1ccc(Br)cc1)c1cccc([N+](=O)[O-])c1,1,1,-13,-48,-1
O=C(Nc1ccc(N2CCN(C(=O)c3ccco3)CC2)c(Cl)c1)c1cc2ccccc2o1,0,55*,-31,1,47
O=C(OCCOc1cccc(Cl)c1)c1cc(S(=O)(=O)N2CCCCC2)ccc1N1CCOCC1,0,65*,x,1,72
O=C(Nc1oc2ccc(Cl)cc2c(=O)c1-c1ccc(F)cc1)c1ccco1,-2,-14,-11,-1,x
Cc1cc(-c2cn3ccccc3n2)c(C)n1-c1ccccc1,-2,62*,-2,2,10
O=C(NC(=S)NNC(=O)[C@H]1C[C@@H]1c1ccccc1)c1cccc(F)c1,0,58*,-16,-1,11
CC(C)/C=C1\CC/C(=C\c2cccnc2)C1=O,0,56*,-35,0,9
CCN(Cc1ccccc1)C(c1ccncc1)c1nnnn1C(C)(C)C (centres undefined),0,12,-6,0,x
O=C(NNc1c(Cl)cc(Cl)cc1Cl)c1cccc([N+](=O)[O-])c1,0,13,16,1,113*
Cc1[nH]n(-c2ccccc2)c(=O)c1N=Nc1cccc(Cl)c1,0,-4,19,-30,1
O=C(Cn1c(-c2ccccc2)c[n+]2ccsc12)c1ccccc1,1,69*,13,3,15
C=C1C(=O)[C@@]23[C@H](O)C[C@@H]4C(C)(C)CC[C@H](O)[C@@]4(C)[C@@H]2CC[C@@H]1[C@H]3O,-1,40,12,-7,99*
O=C(NCCC1=CCCCC1)c1cc(S(=O)(=O)N2CCOCC2)ccc1F,0,11,x,-1,-1
Cc1ccccc1OCC(O)CNC1CCC(NCC(O)COc2ccccc2C)CC1 (centres undefined),-1,51,-34,-1,113*
N#CCc1ccc(NC(=O)c2ccc(S(=O)(=O)N3CCOCC3)cc2)cc1,1,-15,-15,0,-13
O=C(NCCC(=O)N1CCN(c2ccccn2)CC1)c1ccc(Cl)cc1,1,x,x,x,4
CCOc1ccc(/C=N/NC(=O)c2ccccc2C)cc1CN1CC2CC(C1)c1cccc(=O)n1C2 (centres undefined),0,x,x,x,0
CCN(C[C@H]1N[C@@](CC)(C(=O)OC)[C@H]2C(=O)N(Cc3ccccc3)C(=O)[C@@H]12)C(=O)C1CCCCC1,0,x,x,x,-12
COc1ccc(N2CCN(C(CNC(=O)C(=O)NCCCn3ccnc3)c3cccnc3)CC2)cc1 (centres undefined),0,63*,-17,0,1
Clc1ccc(C2[C@H]3CN(Cc4cccnc4)[C@H](c4ccccc4)C34CC2(c2ccccc2)C4)cn1 (some centres undefined),0,56*,x,0,7
SMILES,Bfl-1 A1 inh,T cruzi repl,KLF5 inhibitor,HIF activator,Beta apoptosis
Cc1ccc(NC(=O)CSc2nc3ccc(Nc4nc(N5CCOCC5)nc(N5CCOCC5)n4)cc3s2)cc1,10*,x,-31,x,41
CCN1CCN(c2ccc(S(=O)(=O)N3CCCCC3)cc2NC(=O)c2ccc(F)cc2)CC1,2,38,-12,0,-4
COC(=O)C1=C(CN2CCc3ccccc32)NC(=O)NC1c1cc(C)ccc1C (centres undefined),1,13,9,0,1
COc1ccc(CCNC(=O)C(=O)NCC2OCCN2S(=O)(=O)c2ccc(Cl)cc2)cc1OC (centres undefined),0,-5,-12,0,5
CN(C)c1nc(N/N=C/c2ccccc2O)nc(Nc2ccc(F)cc2)n1,1,28,-3,0,106*
Cc1ccc(OCC(=O)N2CCCCC2C)c([N+](=O)[O-])n1 (centres undefined),-1,x,x,x,-5
CCOC(=O)c1cccc(C2=CC(=O)C[C@H](c3ccc(Cl)cc3)C2)c1,0,x,x,x,2
CCCCNc1cc(C)nc(NCc2ccccc2)n1,0,39,-8,2,104*
Cc1cccc(Oc2cc(NC(=O)c3ccccc3)cc([N+](=O)[O-])c2)c1,1,22,-44,-1,100*
CSc1cccc(NC(=O)c2cc(S(=O)(=O)N3CCc4ccccc43)cn2C)c1,1,15,6,-1,17
COc1ccccc1N1CCN(S(=O)(=O)c2ccc(NC(C)=O)cc2)CC1,0,-3,-16,-1,0
COc1ccc(C(=O)Nc2ccc(S(=O)(=O)N3CCCC3)cc2)c(OC)c1,0,77*,-12,-1,6
C1CCC(OCCN2CCN(CCOC3CCCCC3)CC2)CC1,-1,55*,12,x,2
CCN(CC)c1ccc(/C=N/NC(=O)c2cccc(S(=O)(=O)Nc3ccccc3OC)c2)cc1,0,20,-2,0,-10
COc1cc(NC(=O)Cn2ncc(Cl)c(Cl)c2=O)c(C)cc1[N+](=O)[O-],x,85*,-6,-5,x
CC(C)(C)c1ccc(OCCON2C(=O)CCC2=O)c(Cl)c1,-1,-12,-9,-2,-2
O=C(C[C@@H]1C/C=C\CCC(=O)OC[C@H](Cc2ccccc2)NC1=O)N[C@@H](CO)Cc1ccccc1,-1,x,x,x,0
CCCCn1c(N)c(N(CCC(C)C)C(=O)c2ccc([N+](=O)[O-])s2)c(=O)[nH]c1=O,0,64*,x,0,1
Nc1nc(-c2ccc(Cl)cc2)c(N=Nc2ccc(S(=O)(=O)N3CCOCC3)cc2)s1,0,59*,-4,0,33
CC(=O)Nc1ccc2nc(-c3ccncc3)[nH]c2c1,0,-20,-9,0,x
COc1cc([N+](=O)[O-])ccc1NC(=O)CC1SC(=Nc2ccc(F)cc2)N(CCC2=CCCCC2)C1=O (centres undefined),0,52,-11,0,110*
CCCCCn1ccc(=N)cc1,-1,-19,-15,1,72
CCOc1ccc(CCNC(=O)c2sc3nc4n(c(=O)c3c2C)CCC4)cc1,-2,1,0,0,-1
CS(=O)(=O)N1CCc2cc(-c3csc(NC(=O)Cc4ccccc4)n3)ccc21,1,55*,2,-1,5
